Assay results taken from ChEMBL document CHEMBL4251706, “Elimination of HIV-1 Latently Infected Cells by Gnidimacrin and a Selective HDAC Inhibitor” (ACS Med Chem Lett, 2018).
Active and inactive are the calls of the source. The calls are words filed in the database; no cut-off is given here.

Columns and labels:
[1] = system: Human immunodeficiency virus 1; experiment: Reactivation of latent HIV1 infected in human U1 cells assessed as increase in p24 production after 48 hrs by ELISA; type: functional, organism-based; details: Human immunodeficiency virus 1, U1, 48 h; read-out: EC50
[2] = system: Human immunodeficiency virus 1; experiment: Reactivation of latent HIV1 infected in human U1 cells assessed as increase in p24 production after 48 hrs by ELISA relative to vorinostat; type: functional
How it was run: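 U1 cells at 2x10^5 cells/ml incubated with a range of concentrations at 37 °C for 48 h. Supernatant p24 measured by HIV p24 ELISA. EC50 ± SD derived from 3 independent experiments.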

[3] = Cytotoxicity against human U937 cells assessed as reduction in cell viability after 48 hrs by CellTiter-Glo luminescent cell viability assay; type: cell-based, U-937
How it was run: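 U937 cells (HIV-1-negative parental line of U1) at 2x10^5 cells/ml exposed to a range of concentrations for 48 h at 37 °C. Viability read by CellTiter-Glo luminescence. CC50 ± SD derived from 3 independent experiments.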

[4] = Selectivity index, ratio of CC50 for human U937 cells to EC50 for reactivation of latent HIV1 infected in human U1 cells; details: U937 cells (CC50) and latent HIV-1 infected U1 cells (EC50)
[5] = system: Human immunodeficiency virus 1; experiment: Synergistic reactivation of latent HIV1 infected in human U1 cells assessed as increase in p24 production after 48 hrs in presence of HDAC inhibitor TPB by ELISA; type: functional, organism-based; details: Human immunodeficiency virus 1, U1, 48 h
[6] = system: Human immunodeficiency virus 1; experiment: Synergistic reactivation of latent HIV1 infected in human J-Lat A2 cells assessed as increase in GFP positive cells after 72 hrs in presence of HDAC inhibitor TPB by flow cytometric analysis relative to control; type: functional
How it was run: (§1)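 J-Lat (A2) cells express GFP on latent HIV-1 activation; 1x10^6 cells/well incubated with LRA(s), alone or in pairs (HDAC inhibitor TPB 0.3 µM or TPyB 1.0 µM), at 37 °C for 72 h; GFP+ cell frequency by flow cytometry; two independent experiments, one-tailed t-test.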

[7] = system: Human immunodeficiency virus 1; experiment: Reactivation of latent HIV1 infected in human J-Lat A2 cells assessed as increase in GFP positive cells at 80 pM after 72 hrs by flow cytometric analysis relative to control; type: functional; how it was run: as §1
[8] = Cytotoxicity against human J-Lat (A2) cells assessed as effect on cell viability at 80 pM after 72 hrs by flow cytometric analysis; type: cell-based
How it was run: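 J-Lat (A2) cells, 1x10^6 cells/well, exposed to LRA(s) at 37 °C for 72 h; percent viable cells read by flow cytometry, two independent experiments.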

[9] = system: Human immunodeficiency virus 1; experiment: Synergistic reactivation of latent HIV1 infected in human PBMC assessed as reduction in HIV1 DNA at 20 pM after 6 days in presence of HDAC inhibitor TPB by SYBR green dye based RT-PCR analysis relative to control; type: functional
[10] = system: Human immunodeficiency virus 1; experiment: Synergistic reactivation of latent HIV1 infected in human PBMC assessed as reduction in frequency of HIV1 latently infected CD4+ cells at 20 pM preincubated for 6 days followed by PHA-stimulation measured after 48 hrs in presence of HDAC inhibitor TPB by ELISA; type: functional
[11] = system: Human immunodeficiency virus 1; experiment: Reactivation of latent HIV1 infected in human U1 cells/uninfected U937 cell mixture assessed as increase in p24 production at 26 pM supplemented with fresh medium containing compound every 3 days for 18 days measured at day 9 post dose by ELISA; type: functional, organism-based
How it was run: (§2)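 U1 and U937 cells mixed 1:4 (1x10^5 cells/ml) with LRA(s) (GM 26 pM, TPyB 0.57 µM) or DMSO, plus T20 1 µg/ml, for 18 days. p24 in supernatant read by ELISA every 3 days, after which medium with compound was renewed and cells reset to 1x10^5/ml. At day 18, part of the cells got GM 129 pM for 72 h and were read on day 21.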

[12] = system: Human immunodeficiency virus 1; experiment: Synergistic reactivation of latent HIV1 infected in human U1 cells/uninfected U937 cell mixture assessed as increase in p24 production at 26 pM supplemented with fresh medium containing compound every 3 days for 18 days measured at day 6 post dose in presence of HDAC inhibitor TPyB by ELISA; type: functional, organism-based; how it was run: as §2
[13] = system: Human immunodeficiency virus 1; experiment: Reactivation of latent HIV1 infected in human U1 cells/uninfected U937 cell mixture assessed as p24 level at 26 pM supplemented with fresh medium containing compound every 3 days for 18 days measured at day 18 post dose by ELISA; type: functional; how it was run: as §2
[14] = system: Human immunodeficiency virus 1; experiment: Synergistic reactivation of latent HIV1 infected in human U1 cells/uninfected U937 cell mixture assessed as p24 level at 26 pM supplemented with fresh medium containing compound every 3 days for 18 days measured at day 6 post dose in presence of HDAC inhibitor TPyB by ELISA; type: functional; how it was run: as §2
[15] = system: Human immunodeficiency virus 1; experiment: Reactivation of latent HIV1 infected in human U1 cells/uninfected U937 cell mixture assessed as increase in p24 production at 26 pM supplemented with fresh medium containing compound every 3 days for 18 days and subsequent dosing at 129 pM at day 18 post dose measured on day 21 by ELISA; type: functional, organism-based; how it was run: as §2
[16] = system: Human immunodeficiency virus 1; experiment: Synergistic reactivation of latent HIV1 infected in human U1 cells/uninfected U937 cell mixture assessed as increase in p24 production at 26 pM supplemented with fresh medium containing compound every 3 days for 18 days and subsequent dosing at 129 pM at day 18 post dose measured on day 21 in presence of HDAC inhibitor TPyB by ELISA; type: functional, organism-based; how it was run: as §2
[17] = system: Human immunodeficiency virus 1; experiment: Synergistic reactivation of latent HIV1 infected in human U1 cells/uninfected U937 cell mixture assessed as reduction in proviral DNA level at 26 pM supplemented with fresh medium containing compound every 3 days for 18 days measured post last dose in presence of HDAC inhibitor TPyB by PCR analysis relative to control; type: functional
How it was run: (§3)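 Cells from the 18-day U1/U937 (1:4) co-culture with LRA(s) or DMSO plus T20 were tested for proviral DNA by PCR of HIV-1 pol (200 bp, 30 cycles), with B2M (779 bp, 25 cycles) as internal control. Products run on 2% agarose and quantified by densitometry; values are ratios of treated to DMSO.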

[18] = system: Human immunodeficiency virus 1; experiment: Reactivation of latent HIV1 infected in human U1 cells/uninfected U937 cell mixture assessed as reduction in proviral DNA level at 26 pM supplemented with fresh medium containing compound every 3 days for 18 days measured post last dose by PCR analysis; type: functional, organism-based; how it was run: as §3
PBMC [19] = experiment: Induction of IFNgamma1 production in human PBMC at 2000 pM after 2 days by ELISA (reference value: 29 pg/ml); type: cell-based; details: 48 h, 0.002 µM
PBMC [20] = experiment: Induction of IFNgamma1 production in human PBMC at 20 pM after 2 days by ELISA (reference value: 29 pg/ml); type: cell-based; details: 48 h
PBMC [21] = experiment: Induction of IFNgamma1 production in human PBMC at 2000 pM after 2 days in presence of 3 uM HDAC inhibitor TPB by ELISA (reference value: 26 pg/ml); type: cell-based; details: 48 h, 0.002 µM
PBMC [22] = experiment: Induction of IFNgamma1 production in human PBMC at 20 pM after 2 days in presence of 3 uM HDAC inhibitor TPB by ELISA (reference value: 26 pg/ml); type: cell-based; details: 48 h
PBMC [23] = experiment: Induction of IFNgamma1 production in human PBMC at 2000 pM after 2 days in presence of 1 uM HDAC inhibitor TPB by ELISA (reference value: 27 pg/ml); type: cell-based; details: 48 h, 0.002 µM
PBMC [24] = experiment: Induction of IFNgamma1 production in human PBMC at 20 pM after 2 days in presence of 1 uM HDAC inhibitor TPB by ELISA (reference value: 27 pg/ml); type: cell-based; details: 48 h
PBMC [25] = experiment: Induction of IFNgamma1 production in human PBMC at 2000 pM after 2 days in presence of 0.3 uM HDAC inhibitor SAHA by ELISA (reference value: 25 pg/ml); type: cell-based; details: 48 h, 0.002 µM
PBMC [26] = experiment: Induction of IFNgamma1 production in human PBMC at 20 pM after 2 days in presence of 0.3 uM HDAC inhibitor SAHA by ELISA (reference value: 25 pg/ml); type: cell-based; details: 48 h
PBMC [27] = experiment: Induction of T-cell activation in human PBMC assessed as increase in CD69 expression at 3 nM measured after 1 day in presence of HDAC inhibitor TPyB by flow cytometric method; type: cell-based; details: 24 h, 0.003 µM
PBMC [28] = experiment: Induction of T-cell activation in human PBMC assessed as increase in CD69 expression at 3 nM measured after 1 day in presence of HDAC inhibitor vorinostat by flow cytometric method; type: cell-based; details: 24 h, 0.003 µM
[29] = system: Human immunodeficiency virus 1; experiment: Ratio of EC50 for reactivation of latent HIV1 infected in human U1 cells to EC50 for synergistic reactivation of latent HIV1 infected in human U1 cells in presence of HDAC inhibitor TPB; type: functional
[30] = system: Human immunodeficiency virus 1; experiment: Synergistic reactivation of latent HIV1 infected in human U1 cells assessed as increase in p24 production after 48 hrs in presenc of HDAC inhibitor TPB by ELISA relative to vorinostat; type: functional
[31] = Cytotoxicity against human Jurkat cells assessed as reduction in cell viability after 72 hrs by CellTiter-Glo luminescent cell viability assay; type: cell-based

In the case of `C=C(C)[C@@]12C[C@@H](COC(=O)c3ccccc3)[C@@]34OC5(O[C@@H]1[C@@H]3[C@@H]1O[C@]1(CO)[C@@H](O)[C@@]1(O)[C@H]4[C@H]([C@H](C)[C@@H]1OC(=O)c1ccccc1)[C@H](C)CCCCCC[C@H]5O)O2` [GNIDIMACRIN], the EC50 [1] is reported as 0.018 nM, the “fold change (FC)” value [2] is reported as 12.3 and the CC50 at 48 h [3] is reported as 4.2 to 4.8 µM. It also gave a selectivity ratio [4] of 260000 to 750000, an EC50 [5] of 5.6 pM and an Activity [6] of 21%. For the same compound, the Activity [7] was over 5%, the Activity [8] was “Non-Toxic” and the “fold change (FC)” value [9] was 1.8. The “fold change (FC)” value [10] was over 3, the Activity [11] was “Active” and the Activity [12] was “Active”. For the same compound, the Activity [13] was 49 pg/mL, the Activity [14] was 12 pg/mL and the Activity [15] was “inactive”. The Activity [16] was “inactive”, the “fold change (FC)” value [17] was 10 and the Activity [18] was “Active”. The Activity (PBMC [19]) was 164 pg/mL, the Activity (PBMC [20]) was 35 pg/mL and the Activity (PBMC [21]) was 42 pg/mL. For the same compound, the Activity (PBMC [22]) was 32 pg/mL, the Activity (PBMC [23]) was 47 pg/mL and the Activity (PBMC [24]) was 34 pg/mL. The Activity (PBMC [25]) was 39 pg/mL, the Activity (PBMC [26]) was 30 pg/mL and the Activity (PBMC [27]) was “Toxic”. For the same compound, the Activity (PBMC [28]) was “Toxic”, the “Ratio EC50” value [29] was over 3 and the “fold change (FC)” value [30] was 13.8. The CC50 at 72 h [31] was 5.3 µM.
